Reference: ChEMBL document CHEMBL4261610, “Structure-activity relationships of pyrazole-4-carbodithioates as antibacterials against methicillin-resistant Staphylococcus aureus” (Bioorg Med Chem Lett, 2018)
≈ marks a conversion by molar mass, not a printed value. Calls of active or inactive are those of the source. No cut-off for these calls is given here.

What was measured:
[1] = system: Staphylococcus aureus; experiment: Antibacterial activity against methicillin-resistant Staphylococcus aureus MW2 after 24 hrs by two-fold broth microdilution method; format: functional; conditions: MW2, 24 h
Summary of the method: (§1)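 Read-out is the minimum inhibitory concentration against MRSA strain MW2, expressed in μg/mL.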

[2] = Cytotoxicity against human HKC8 cells after 24 hrs by WST1 assay; format: cell-based; conditions: HKC8, 24 h
Summary of the method: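 Human HKC-8 cells were exposed to compound, and cytotoxicity was reported as IC₅₀ in μg/mL.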

[3] = Selectivity index, ratio of IC50 for human HKC8 cells to MIC for methicillin-resistant Staphylococcus aureus MW2; format: toxicity; conditions: read-out: Selectivity Index
Summary of the method: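 Ratio of the cytotoxic IC50 in human HKC-8 kidney cells to the MIC against MRSA MW2. Both values are in μg/mL and were measured in this work.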

[4] = system: dsDNA; experiment: Binding affinity to Rt1 double stranded DNA (unknown origin) at DNA to compound ratio of 1:2.5 to 1:10 after 20 mins by ESI-MS analysis; format: nucleic-acid assay
[5] = system: dsDNA; experiment: Binding affinity to D2 double stranded DNA (unknown origin) at DNA to compound ratio of 1:2.5 to 1:10 after 20 mins by ESI-MS analysis; format: nucleic-acid assay
[6] = system: dsDNA; experiment: Binding affinity to Dst double stranded DNA (unknown origin) at DNA to compound ratio of 1:2.5 to 1:10 after 20 mins by ESI-MS analysis; format: nucleic-acid assay
[7] = system: Quadruplex DNA; experiment: Binding affinity to ER03 quadruplex DNA (unknown origin) at DNA to compound ratio of 1:2.5 to 1:10 after 20 mins by ESI-MS analysis; format: nucleic-acid assay
[8] = system: DNA; experiment: Binding affinity to ER04 single stranded DNA (unknown origin) at DNA to compound ratio of 1:2.5 to 1:10 after 20 mins by ESI-MS analysis; format: nucleic-acid assay
[9] = system: Quadruplex DNA; experiment: Binding affinity to G5 quadruplex DNA (unknown origin) at DNA to compound ratio of 1:2.5 to 1:10 after 20 mins by ESI-MS analysis; format: nucleic-acid assay
[10] = Binding affinity to RNA oligonucleotide (unknown origin)
Summary of the method: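 RNA oligonucleotides were incubated with compound, and adduct formation was examined by ESI mass spectrometry.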

[11] = Inhibition of DNA replication in cell-free system at >160 uM using 5'-flap-primed M13 ssDNA template/dNTP pretreated for 5 mins followed by DNA addition and measured after 20 mins by helicase-independent polymerase3 primer extension-strand displacement rolling circle assay; format: functional
Summary of the method: (§2)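 The cell-free bacterial replication system holds all enzymes, ancillary proteins, nucleotide precursors and DNA template needed to duplicate circular bacterial DNA. Covalent reaction with any component would read out as loss of replication.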

[12] = Inhibition of DNA replication in cell-free system at <640 uM using 5'-flap-dsDNA template/dNTP after 20 mins by helicase-dependent leading strand rolling circle replication assay; format: functional; summary of the method: as §2
[13] = Inhibition of RNA transcription in cell-free system; format: functional
[14] = system: Staphylococcus aureus; experiment: Antibacterial activity against methicillin-resistant Staphylococcus aureus MW2; format: functional; summary of the method: as §1

Molecule `CCCSC(=S)c1c(C)nn(-c2ccc(C)cc2)c1O` has an MIC [1] of 4 µg/mL (≈ 13.1 µM).

`C=CCSC(=S)c1c(C)nn(-c2ccccc2)c1O` showed an MIC [1] of 4 to 8 µg/mL (≈ 13.8 to 27.5 µM), an IC50 [2] of 16 to 32 µg/mL (≈ 55.1 to 110 µM) and a selectivity ratio [3] of 2 to 4.

For `CCCSC(=S)c1c(-c2ccc(F)cc2)nn(-c2ccccc2)c1O`, the MIC [1] was 1 µg/mL (≈ 2.68 µM), the IC50 [2] was 4 µg/mL (≈ 10.7 µM) and the selectivity ratio [3] was 4.

Work on `CCCSC(=S)c1c(C)nn(-c2ccc(Br)cc2)c1O` yielded an MIC [1] of 1 to 2 µg/mL (≈ 2.69 to 5.39 µM).

For `CCCSC(=S)c1c(C)nn(-c2ccccc2)c1O`, the MIC [1] was 4 µg/mL (≈ 13.7 µM), the IC50 [2] was 4 µg/mL (≈ 13.7 µM) and the selectivity ratio [3] was 1. For the same molecule, the Activity [4] was “inactive”, the Activity [5] was “inactive” and the Activity [6] was “inactive”. The Activity [7] was “inactive”, the Activity [8] was “inactive” and the Activity [9] was “inactive”. For the same molecule, the Activity [10] was “inactive”, the inhibition [11] was “Active” and the inhibition [12] was “inactive”. The inhibition [13] was “inactive” and the MIC [14] was 4 µg/mL (≈ 13.7 µM).

With `Cc1nn(-c2ccccc2)c(O)c1C(=S)SCc1ccccc1` the MIC [1] was 2 to 4 µg/mL (≈ 5.87 to 11.7 µM), the IC50 [2] was 32 µg/mL (≈ 94 µM) and the selectivity ratio [3] was 8 to 16.

With `CCCCSC(=S)c1c(C)nn(-c2ccccc2)c1O` the MIC [1] was 2 to 4 µg/mL (≈ 6.53 to 13.1 µM), the IC50 [2] was 4 µg/mL (≈ 13.1 µM) and the selectivity ratio [3] was 1 to 2.

For `Cc1nn(-c2ccccc2)c(O)c1C(=S)Sc1cccnc1`, the MIC [1] was 16 to 32 µg/mL (≈ 48.9 to 97.7 µM).

With `CCCSC(=S)c1c(-c2ccccc2)nn(-c2ccccc2)c1O` the MIC [1] was 2 µg/mL (≈ 5.64 µM), the IC50 [2] was 32 µg/mL (≈ 90.3 µM) and the selectivity ratio [3] was 16.

For `CCCNC(=S)c1c(C)nn(-c2ccccc2)c1O`, the MIC [1] was over 64 µg/mL.

Molecule `CSC(SC)=C1C(=O)N(c2ccccc2)N=C1C` has an MIC [1] of over 64 µg/mL.

Work on `CCCSC(=S)c1c(-c2ccc(OC)cc2)nn(-c2ccccc2)c1O` yielded an MIC [1] of 2 µg/mL (≈ 5.2 µM), an IC50 [2] of 8 µg/mL (≈ 20.8 µM) and a selectivity ratio [3] of 4.

`CCCSC(=S)c1c(C)nn(-c2ccc(Cl)cc2)c1O` gave an MIC [1] of 2 to 4 µg/mL (≈ 6.12 to 12.2 µM).

`CCCSC(=S)c1c(-c2ccc(C(F)(F)F)cc2)nn(-c2ccccc2)c1O` showed an MIC [1] of 32 to 64 µg/mL (≈ 75.7 to 151 µM).

With `CCCSC(=S)c1c(-c2ccc(Cl)cc2)nn(-c2ccccc2)c1O` the MIC [1] was 0.5 to 1 µg/mL (≈ 1.29 to 2.57 µM), the IC50 [2] was 4 µg/mL (≈ 10.3 µM) and the selectivity ratio [3] was 4 to 8.

Work on `CCCSC(=S)c1c(-c2ccc(C#N)cc2)nn(-c2ccccc2)c1O` yielded an MIC [1] of 2 µg/mL (≈ 5.27 µM).

For `CCCSC(=S)c1c(-c2ccc(C)cc2)nn(-c2ccccc2)c1O`, the MIC [1] was 1 to 2 µg/mL (≈ 2.71 to 5.43 µM), the IC50 [2] was 8 µg/mL (≈ 21.7 µM) and the selectivity ratio [3] was 4 to 8.

Work on `CCCSC(=S)c1c(C)nn(-c2ccc(OC)cc2)c1O` yielded an MIC [1] of 8 µg/mL (≈ 24.8 µM).

Molecule `CCCSC(=S)c1c(C)nn(-c2ccc([N+](=O)[O-])cc2)c1O` has an MIC [1] of 0.5 to 1 µg/mL (≈ 1.48 to 2.96 µM), an IC50 [2] of 0.5 to 1 µg/mL (≈ 1.48 to 2.96 µM) and a selectivity ratio [3] of 1.

With `CCCSC(=S)c1c(-c2ccc(Br)cc2)nn(-c2ccccc2)c1O` the MIC [1] was 0.5 µg/mL (≈ 1.15 µM).

For `CCCSC(=S)c1c(C)nn(-c2ccc(C#N)cc2)c1O`, the MIC [1] was 2 µg/mL (≈ 6.3 µM).

`CCCNC(=O)c1c(C)nn(-c2ccccc2)c1O` gave an MIC [1] of over 64 µg/mL.

Molecule `CCCOC(=O)c1c(C)nn(-c2ccccc2)c1O` has an MIC [1] of over 64 µg/mL.

With `CSC(=S)c1c(C)nn(-c2ccccc2)c1O` the MIC [1] was 16 µg/mL (≈ 60.5 µM), the IC50 [2] was 16 µg/mL (≈ 60.5 µM) and the selectivity ratio [3] was 1.

`CCCSC(=S)c1c(-c2ccc([N+](=O)[O-])cc2)nn(-c2ccccc2)c1O` showed an MIC [1] of 1 µg/mL (≈ 2.5 µM), an IC50 [2] of 0.5 µg/mL (≈ 1.25 µM) and a selectivity ratio [3] of 0.5.

In the case of `CCSC(=S)c1c(C)nn(-c2ccccc2)c1O`, the MIC [1] is reported as 8 µg/mL (≈ 28.7 µM), the IC50 [2] is reported as 8 µg/mL (≈ 28.7 µM) and the selectivity ratio [3] is reported as 1.

Work on `CCCSC(=S)c1c(C)nn(-c2ccc(F)cc2)c1O` yielded an MIC [1] of 2 to 4 µg/mL (≈ 6.44 to 12.9 µM).
